Results taken from ChEMBL document CHEMBL4673192, “Structure-activity relationship studies on 2,5,6-trisubstituted benzimidazoles targeting Mtb-FtsZ as antitubercular agents” (RSC Med Chem, 2021).
Values after ≈ are worked out from the molar mass of the structure shown.

Assays:
[1] = tested on: Mycobacterium tuberculosis; experiment: Antitubercular activity against Mycobacterium tuberculosis H37Rv incubated for 6 days by alamar blue assay; format: functional; settings: 144 h, time 6 day
Outline: (§1)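 MABA (protocol A): Mtb H37Rv grown in 7H9 with 10% OADC and 0.05% Tween-80 and used at mid-log phase. Compounds from DMSO stocks were serially diluted 2-fold, and the inoculum was set to OD600 0.005. Plates were incubated 6 days at 37 °C, then Alamar Blue was added for a further 24 h. MIC is the lowest concentration (μg mL−1) preventing the colour change.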

[2] = tested on: Mycobacterium tuberculosis; experiment: Antitubercular activity against mid logarithmic stage Mycobacterium tuberculosis H37Rv incubated for 6 days by alamar blue assay; format: functional; settings: 144 h, time 6 day
Outline: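 Protocol B: the mid-log H37Rv culture (OD580 0.4) was diluted 1:100 and mixed with an equal volume of serially diluted compound (DMSO). After 6 days at 37 °C, Alamar blue plus 20% Tween 80 was added. Plates were read 24 h later at 570 nm against a 600 nm reference. Untreated inoculum wells gave the survival-inhibition curve, and rifampicin served as positive control.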

[3] = Cytotoxicity against human HepG2 cells assessed as reduction in cell viability at 20 uM incubated for 72 hrs by MTT assay relative to control; format: cell-based; settings: read-out: INH
Outline: (§2)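 MTT assay: cells were seeded at 2500/well and attached overnight to 70–90% confluency (HepG2 in RPMI-1640, WI-38 in DMEM, each with 10% FBS). Compound was given at 20 μM final with 0.5% DMSO for 72 h. MTT was applied for 4 h in the dark and the formazan dissolved in DMSO, with OD read at 570 nm. % inhibition is relative to the DMSO control, mean of triplicate.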

[4] = Cytotoxicity against human WI-38 cells assessed as reduction in cell viability at 20 uM incubated for 72 hrs by MTT assay relative to control; format: cell-based; settings: read-out: INH; outline: as §2
[5] = tested on: Mycobacterium tuberculosis; experiment: Antitubercular activity against Mycobacterium tuberculosis H37Rv infected in immune compromised GKO mouse assessed as spleen log CFU reduction; format: functional
[6] = tested on: Mycobacterium tuberculosis; experiment: Antitubercular activity against Mycobacterium tuberculosis H37Rv infected in immune compromised GKO mouse assessed as lung log CFU reduction; format: functional
[7] = tested on: Mycobacterium tuberculosis; experiment: Antitubercular activity against Mycobacterium tuberculosis H37Rv by microplate alamar blue assay; format: functional; outline: as §1
[8] = tested on: WI-38; experiment: Cytotoxicity against human WI-38 cells assessed as reduction in cell viability incubated for 72 hrs by MTT assay; format: cell-based; settings: WI-38, 72 h
[9] = Therapeutic index, ratio of IC50 for human WI-38 cells to MIC for Mycobacterium tuberculosis H37Rv; format: toxicity; settings: read-out: TI

Compound | MIC99 [1] [µg/mL] | further results
CCCc1ccc(C(=O)Nc2cc3nc(CN(C)c4ccccc4)[nH]c3cc2N(C)C)cc1 | 5 (≈ 11.3 µM) | 
COc1ccccc1C(=O)Nc1cc2nc(C3CCCC3)[nH]c2cc1N(C)C | 12.5 (≈ 33 µM) | 
CN(C)c1cc2[nH]c(Cc3ccccc3)nc2cc1NC(=O)c1ccc(OC(F)(F)F)cc1 | 1.25 (≈ 2.75 µM) | 
CN(C)c1cc2[nH]c(C3CCCCC3)nc2cc1NC(=O)c1ccc(OC(F)(F)F)cc1F | 0.16 (≈ 0.344 µM) | MIC99 [2]: 0.019 µg/mL (≈ 0.0409 µM); cytotoxicity at 72 h, 20 µM [3]: 57%; cytotoxicity at 72 h, 20 µM [4]: 78%; Activity [5]: 3.9 log10CFU; Activity [6]: 5.7 log10CFU; MIC [7]: 0.16 µg/mL (≈ 0.344 µM)
CN(C)c1cc2[nH]c(C3CCCC3)nc2cc1NC(=O)c1ccc(C(C)(C)C)cc1 | 0.78 (≈ 1.93 µM) | 
CCCCOC(=O)Nc1cc2nc(C(CC)CC)[nH]c2cc1N(C)C | 0.078 (≈ 0.225 µM) | cytotoxicity at 72 h, 20 µM [3]: 32%; cytotoxicity at 72 h, 20 µM [4]: 77%
CN(C)c1cc2[nH]c(C3CCOCC3)nc2cc1NC(=O)c1ccc(OC(F)(F)F)cc1 | > 10 | 
CCCCOC(=O)Nc1cc2nc(CN3CCOCC3)[nH]c2cc1N(C)C | 2.4 (≈ 6.39 µM) | MIC99 [2]: 1.6 µg/mL (≈ 4.26 µM)
CCCCOC(=O)Nc1cc2nc(SC(C)C)[nH]c2cc1N(C)C | 0.31 (≈ 0.884 µM) | 
CCCCOC(=O)Nc1cc2nc(CN(CCC)CCC)[nH]c2cc1N(C)C | 0.16 (≈ 0.411 µM) | cytotoxicity at 72 h, 20 µM [3]: 0%; cytotoxicity at 72 h, 20 µM [4]: 4%
CN(C)c1cc2[nH]c(CN(C)c3ccccc3)nc2cc1NC(=O)c1ccc(F)cc1F | 1.25 (≈ 2.87 µM) | 
CCCCOC(=O)Nc1cc2nc(-c3cccs3)[nH]c2cc1N(C)C | > 10 | 
CN(C)c1cc2[nH]c(C3CCCCC3)nc2cc1NC(=O)c1ccc(C(F)(F)F)cc1F |  | Activity [5]: 3.9 log10CFU; Activity [6]: 5.7 log10CFU; MIC [7]: 0.16 µg/mL (≈ 0.357 µM)
COc1ccc(C(=O)Nc2cc3nc(C4CCCC4)[nH]c3cc2N(C)C)cc1 | 1.25 (≈ 3.3 µM) | 
CCCCOC(=O)Nc1cc2nc(SCC)[nH]c2cc1N(C)C | 1.2 (≈ 3.57 µM) | MIC99 [2]: 0.16 µg/mL (≈ 0.476 µM)
CCC(CC)c1nc2cc(NC(=O)c3ccccc3)c(N(C)C)cc2[nH]1 | 1.56 (≈ 4.45 µM) | 
CCCCOC(=O)Nc1cc2nc(C3CCCC3)[nH]c2cc1N(C)C | 0.31 (≈ 0.9 µM) | cytotoxicity at 72 h, 20 µM [3]: 42%; cytotoxicity at 72 h, 20 µM [4]: 86%
CCC(CC)c1nc2cc(NC(=O)c3ccccc3OC)c(N(C)C)cc2[nH]1 | 1.56 (≈ 4.1 µM) | 
CN(C)c1cc2[nH]c(C3CCCC3)nc2cc1NC(=O)C1CCC1 | > 10 | 

Compound | MIC99 [1] [µg/mL] | further results
CCC(CC)c1nc2cc(NC(=O)c3ccc(F)cc3F)c(N(C)C)cc2[nH]1 | 0.71 (≈ 1.84 µM) | 
CCCCOC(=O)Nc1cc2nc(CN3CCCC3)[nH]c2cc1N(C)C | 2.4 (≈ 6.68 µM) | MIC99 [2]: 1.6 µg/mL (≈ 4.45 µM)
CCCCOC(=O)Nc1cc2nc(Sc3ccccc3)[nH]c2cc1N(C)C | 0.31 (≈ 0.806 µM) | 
CN(C)c1cc2[nH]c(C3CCCC3)nc2cc1NC(=O)c1ccccc1 | 1.56 (≈ 4.48 µM) | 
CCCCOC(=O)Nc1cc2nc(C3CCCCC3)[nH]c2cc1N(C)C | 0.06 (≈ 0.167 µM) | MIC99 [2]: 0.008 µg/mL (≈ 0.0223 µM)
CCC(CC)c1nc2cc(NC(=O)c3ccc(OC)c(OC)c3)c(N(C)C)cc2[nH]1 | 12.5 (≈ 30.4 µM) | 
CCC(CC)C(=O)Nc1cc2nc(C3CCCC3)[nH]c2cc1N(C)C | > 50 | 
CC(C)c1nc2cc(NC(=O)c3ccc(C(C)(C)C)cc3)c(N(C)C)cc2[nH]1 | 0.78 (≈ 2.06 µM) | 
CCCCOC(=O)Nc1cc2nc(C3CCOCC3)[nH]c2cc1N(C)C | > 2.5 | 
CN(C)c1cc2[nH]c(Cc3ccccc3)nc2cc1NC(=O)c1ccc(F)cc1 | 0.63 (≈ 1.62 µM) | 
CN(C)c1cc2[nH]c(C3CCCC3)nc2cc1NC(=O)c1ccc(OC(F)(F)F)cc1 | 1.56 (≈ 3.61 µM) | 
CN(C)c1cc2[nH]c(CN(C)c3ccccc3)nc2cc1NC(=O)c1ccc(OC(F)(F)F)cc1F | 0.29 (≈ 0.578 µM) | MIC99 [2]: 0.19 µg/mL (≈ 0.379 µM); cytotoxicity at 72 h, 20 µM [3]: 30%; cytotoxicity at 72 h, 20 µM [4]: 59%
CN(C)c1cc2[nH]c(C3CCCC3)nc2cc1NC(=O)c1ccc(F)cc1 | 0.78 (≈ 2.13 µM) | 
Cc1ccc(C(=O)Nc2cc3nc(CN(C)c4ccccc4)[nH]c3cc2N(C)C)cc1 | 1.25 (≈ 3.02 µM) | 
CCC(CC)C(=O)Nc1cc2nc(Cc3ccccc3)[nH]c2cc1N(C)C | > 10 | 
CCCCOC(=O)Nc1cc2nc(CN(C)c3ccccc3)[nH]c2cc1N(C)C | 0.16 (≈ 0.405 µM) | 
CN(C)c1cc2[nH]c(C3CCOCC3)nc2cc1NC(=O)c1ccc(OC(F)(F)F)cc1F | 10 (≈ 21.4 µM) | 
COc1ccc(CC(=O)Nc2cc3nc(CN(C)c4ccccc4)[nH]c3cc2N(C)C)cc1 | > 10 | 
CCCCOC(=O)Nc1cc2nc(C(C)C)[nH]c2cc1N(C)C | 1.25 (≈ 3.93 µM) | 

Compound | MIC99 [1] [µg/mL] | further results
CCCCOC(=O)Nc1cc2nc(SC3CCCCC3)[nH]c2cc1N(C)C |  | MIC99 [2]: < 0.0081 µg/mL; cytotoxicity at 72 h, 20 µM [3]: 50%; cytotoxicity at 72 h, 20 µM [4]: 87%
CN(C)c1cc2[nH]c(Cc3ccccc3)nc2cc1NC(=O)c1ccccc1 | 1.25 (≈ 3.37 µM) | 
COc1ccc(C(=O)Nc2cc3nc(Cc4ccccc4)[nH]c3cc2N(C)C)cc1 | 1.25 (≈ 3.12 µM) | 
CCC(CC)c1nc2cc(NC(=O)c3ccc(C)cc3)c(N(C)C)cc2[nH]1 | 0.5 (≈ 1.37 µM) | 
CN(C)c1cc2[nH]c(Cc3ccccc3)nc2cc1NC(=O)C(C)(C)C | > 10 | 
CN(C)c1cc2[nH]c(Cc3ccccc3)nc2cc1NC(=O)c1ccc(F)cc1F | 0.63 (≈ 1.55 µM) | 
CCC(CC)c1nc2cc(NC(=O)c3ccc(OC(F)(F)F)cc3)c(N(C)C)cc2[nH]1 | 0.31 (≈ 0.714 µM) | 
CCCCOC(=O)Nc1cc2nc(SCc3ccccc3)[nH]c2cc1N(C)C | 0.31 (≈ 0.778 µM) | 
CN(C)c1cc2[nH]c(Cc3ccccc3)nc2cc1NC(=O)c1ccc(C(C)(C)C)cc1 | 0.33 (≈ 0.774 µM) | 
CN(C)c1cc2[nH]c(C3CCCC3)nc2cc1NC(=O)c1ccc(F)cc1F | 0.625 (≈ 1.63 µM) | 
CCC(CC)c1nc2cc(NC(=O)c3ccc(F)cc3)c(N(C)C)cc2[nH]1 | 0.78 (≈ 2.12 µM) | 
CCCCOC(=O)Nc1cc2nc(CN3CCCCC3)[nH]c2cc1N(C)C | 0.14 (≈ 0.375 µM) | MIC99 [2]: 0.09 µg/mL (≈ 0.241 µM); cytotoxicity at 72 h, 20 µM [3]: 0%; cytotoxicity at 72 h, 20 µM [4]: 60%
CN(C)c1cc2[nH]c(CN(C)c3ccccc3)nc2cc1NC(=O)c1ccc(C(C)(C)C)cc1 | 2.5 (≈ 5.49 µM) | 
CCCCOC(=O)Nc1cc2nc(SCC3CCCCC3)[nH]c2cc1N(C)C | 0.015 (≈ 0.0371 µM) | IC50 [8]: 20 µM; MIC99 [2]: 0.0039 µg/mL (≈ 0.00964 µM); selectivity ratio [9]: > 100; cytotoxicity at 72 h, 20 µM [3]: 0%; cytotoxicity at 72 h, 20 µM [4]: 52%
CN(C)c1cc2[nH]c(C3CCCC3)nc2cc1NC(=O)C(C)(C)C | 50 (≈ 152 µM) | 
CCCCOC(=O)Nc1cc2nc(SC)[nH]c2cc1N(C)C | 9.6 (≈ 29.8 µM) | MIC99 [2]: 1.28 µg/mL (≈ 3.97 µM)
Cc1ccc(C(=O)Nc2cc3nc(C4CCCC4)[nH]c3cc2N(C)C)cc1 | 0.625 (≈ 1.72 µM) | 
CCCCOC(=O)Nc1cc2nc(Cc3ccccc3)[nH]c2cc1N(C)C | < 0.078 | cytotoxicity at 72 h, 20 µM [3]: 80%; cytotoxicity at 72 h, 20 µM [4]: 93%
Cc1ccc(C(=O)Nc2cc3nc(Cc4ccccc4)[nH]c3cc2N(C)C)cc1 | 1.56 (≈ 4.06 µM) | 
